Test results: ChEMBL document CHEMBL4196175, “First SAR Study for Overriding NRAS Mutant Driven Acute Myeloid Leukemia” (J Med Chem, 2018)
The source made the active and inactive calls. No cut-off for these calls is given here.

Legend:
[1] = molecular target: T1, Mitogen-activated protein kinase kinase kinase kinase 2 (Homo sapiens, UniProt Q12851); experiment: Inhibition of GCK (unknown origin) by radiometric biochemical kinase assay
T1 sequence (Q12851 whole entry): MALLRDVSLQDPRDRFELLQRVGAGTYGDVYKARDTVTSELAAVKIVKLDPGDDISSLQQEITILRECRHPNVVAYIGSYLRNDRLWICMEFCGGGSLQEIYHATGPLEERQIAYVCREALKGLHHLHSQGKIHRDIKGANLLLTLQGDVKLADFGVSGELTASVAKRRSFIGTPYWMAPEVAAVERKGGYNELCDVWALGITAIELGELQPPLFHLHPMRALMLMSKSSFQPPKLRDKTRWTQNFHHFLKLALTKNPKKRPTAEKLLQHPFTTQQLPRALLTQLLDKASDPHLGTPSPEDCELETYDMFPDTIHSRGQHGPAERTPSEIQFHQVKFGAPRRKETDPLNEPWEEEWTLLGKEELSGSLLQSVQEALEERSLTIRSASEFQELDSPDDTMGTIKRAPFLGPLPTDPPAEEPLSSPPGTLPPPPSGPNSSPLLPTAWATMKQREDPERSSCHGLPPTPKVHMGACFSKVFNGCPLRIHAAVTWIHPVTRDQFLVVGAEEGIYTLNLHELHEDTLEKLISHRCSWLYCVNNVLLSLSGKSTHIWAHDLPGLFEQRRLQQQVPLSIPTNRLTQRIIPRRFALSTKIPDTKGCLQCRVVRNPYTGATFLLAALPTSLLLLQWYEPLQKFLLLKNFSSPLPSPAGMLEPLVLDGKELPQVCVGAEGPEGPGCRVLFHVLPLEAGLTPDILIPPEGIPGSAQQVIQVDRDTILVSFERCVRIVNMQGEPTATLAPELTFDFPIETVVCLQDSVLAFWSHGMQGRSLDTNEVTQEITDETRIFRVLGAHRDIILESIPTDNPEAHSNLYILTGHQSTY

OCI-AML-3 [2] = experiment: Growth inhibition of human OCI-AML3 cells harboring NRAS-Q61L mutant after 72 hrs by celltiter-glo assay; format: functional; details: OCI-AML-3, 72 h
[3] = Growth inhibition of parental mouse BA/F3 cells after 72 hrs by celltiter-glo assay; format: cell-based, BaF3
Mus musculus = species on record: Mus musculus; experiment: Inhibition of ACK1/GCK in mouse BA/F3 cells assessed as reduction in NRAS-G12D mutant-mediated cell proliferation after 72 hrs by celltiter-glo assay; format: cell-based
[4] = Growth inhibition of parental human U937 cells after 72 hrs by celltiter-glo assay; format: cell-based, U-937
Activated CDC42 kinase 1 = Activated CDC42 kinase 1 (Homo sapiens, UniProt Q07912); experiment: Inhibition of ACK1 (unknown origin) by radiometric biochemical kinase assay
OCI-AML-3 [5] = experiment: Growth inhibition of ACK1/GCK knockdown human OCI-AML3 cells harboring NRAS-Q61L mutant at 0.2 uM after 72 hrs by celltiter-glo assay; format: functional, cell-based
CYP3A4 = CYP3A4 (Homo sapiens, UniProt P08684); experiment: Inhibition of CYP3A4 (unknown origin) assessed as activity remaining at 10 uM relative to control; format: ADME; details: read-out: Activity
[6] = Metabolic stability in dog liver microsomes assessed as compound remaining at 1 uM after 30 mins; format: ADME, Canis lupus familiaris, microsome; details: read-out: Stability
[7] = Metabolic stability in rat liver microsomes assessed as compound remaining at 1 uM after 30 mins; format: ADME, microsome; details: read-out: Stability
[8] = Metabolic stability in human liver microsomes assessed as compound remaining at 1 uM after 30 mins; format: ADME, microsome; details: read-out: Stability
CYP1A2 = molecular target: T2, CYP1A2 (Homo sapiens, UniProt P05177); experiment: Inhibition of CYP1A2 (unknown origin) assessed as activity remaining at 10 uM relative to control; format: ADME; details: read-out: Activity
T2 sequence (P05177 whole entry): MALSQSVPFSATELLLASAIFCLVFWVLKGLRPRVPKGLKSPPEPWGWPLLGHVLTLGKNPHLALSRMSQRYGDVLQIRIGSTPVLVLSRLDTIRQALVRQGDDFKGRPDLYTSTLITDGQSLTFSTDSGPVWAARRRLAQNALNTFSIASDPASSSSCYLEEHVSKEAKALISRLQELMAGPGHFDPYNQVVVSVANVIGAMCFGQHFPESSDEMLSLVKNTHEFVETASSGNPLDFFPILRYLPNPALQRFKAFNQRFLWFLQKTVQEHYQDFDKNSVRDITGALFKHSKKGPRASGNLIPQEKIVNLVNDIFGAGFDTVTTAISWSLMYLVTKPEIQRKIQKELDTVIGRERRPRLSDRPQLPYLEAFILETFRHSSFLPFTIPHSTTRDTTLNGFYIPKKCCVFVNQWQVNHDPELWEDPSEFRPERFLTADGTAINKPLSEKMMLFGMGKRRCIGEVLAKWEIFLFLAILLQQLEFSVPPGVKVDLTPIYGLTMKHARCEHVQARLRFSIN

OCI-AML-3 [9] = experiment: Growth inhibition of ACK1/GCK knockdown human OCI-AML3 cells harboring NRAS-Q61L mutant at 0.05 uM after 72 hrs by celltiter-glo assay; format: functional, cell-based
CYP2D6 = CYP2D6 (Homo sapiens, UniProt P10635); experiment: Inhibition of CYP2D6 (unknown origin) assessed as activity remaining at 10 uM relative to control; format: ADME; details: read-out: Activity
[10] = Metabolic stability in mouse liver microsomes assessed as compound remaining at 1 uM after 30 mins; format: ADME, microsome; details: read-out: Stability
CYP2C9 = CYP2C9 (Homo sapiens, UniProt P11712); experiment: Inhibition of CYP2C9 (unknown origin) assessed as activity remaining at 10 uM relative to control; format: ADME; details: read-out: Activity
OCI-AML-3 [11] = experiment: Growth inhibition of ACK1/GCK knockdown human OCI-AML3 cells harboring NRAS-Q61L mutant at 0.5 uM after 72 hrs by celltiter-glo assay; format: functional, cell-based
[12] = Selectivity index, ratio of GI50 for parental human U937 cells to GI50 for human OCI-AML3 cells harboring NRAS-Q61L mutant
How it was run: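 Human AML lines OCI-AML3 (NRAS mutant) and U937 (NRAS wild-type) were exposed to inhibitors for 72 h. GI50 is the concentration giving half-maximal growth inhibition, averaged with SD (n = 3, duplicate). The index is the U937 GI50 divided by the OCI-AML3 GI50.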

Sequence of Activated CDC42 kinase 1 (Q07912 whole entry): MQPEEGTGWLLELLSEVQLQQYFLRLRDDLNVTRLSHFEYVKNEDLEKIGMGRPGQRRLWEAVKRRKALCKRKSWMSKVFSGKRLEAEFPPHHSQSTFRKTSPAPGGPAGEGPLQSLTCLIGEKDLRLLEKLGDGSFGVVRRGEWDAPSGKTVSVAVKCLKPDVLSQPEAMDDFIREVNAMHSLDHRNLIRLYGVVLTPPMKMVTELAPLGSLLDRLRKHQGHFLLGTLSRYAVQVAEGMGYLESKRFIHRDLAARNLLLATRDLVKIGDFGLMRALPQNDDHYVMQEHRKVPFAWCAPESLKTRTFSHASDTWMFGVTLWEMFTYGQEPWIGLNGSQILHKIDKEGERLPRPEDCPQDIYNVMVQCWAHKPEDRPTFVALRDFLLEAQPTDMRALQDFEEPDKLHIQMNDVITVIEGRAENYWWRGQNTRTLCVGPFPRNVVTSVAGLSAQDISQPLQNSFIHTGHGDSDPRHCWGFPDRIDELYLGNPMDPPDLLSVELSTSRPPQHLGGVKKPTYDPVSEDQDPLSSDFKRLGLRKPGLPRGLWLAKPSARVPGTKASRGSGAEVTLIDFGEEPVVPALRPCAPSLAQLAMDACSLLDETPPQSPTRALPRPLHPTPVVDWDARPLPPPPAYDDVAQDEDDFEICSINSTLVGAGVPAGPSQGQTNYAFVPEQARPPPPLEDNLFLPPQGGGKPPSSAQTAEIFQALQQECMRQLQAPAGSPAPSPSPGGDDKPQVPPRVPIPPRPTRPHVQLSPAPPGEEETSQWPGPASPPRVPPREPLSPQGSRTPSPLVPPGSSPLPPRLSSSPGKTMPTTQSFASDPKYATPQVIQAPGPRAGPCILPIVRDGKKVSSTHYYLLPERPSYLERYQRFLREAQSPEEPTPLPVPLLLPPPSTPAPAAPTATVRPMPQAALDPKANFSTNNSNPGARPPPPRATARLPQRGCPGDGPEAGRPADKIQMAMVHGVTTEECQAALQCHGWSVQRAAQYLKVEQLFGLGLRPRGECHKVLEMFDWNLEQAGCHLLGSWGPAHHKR
Sequence of CYP2D6 (P10635 whole entry): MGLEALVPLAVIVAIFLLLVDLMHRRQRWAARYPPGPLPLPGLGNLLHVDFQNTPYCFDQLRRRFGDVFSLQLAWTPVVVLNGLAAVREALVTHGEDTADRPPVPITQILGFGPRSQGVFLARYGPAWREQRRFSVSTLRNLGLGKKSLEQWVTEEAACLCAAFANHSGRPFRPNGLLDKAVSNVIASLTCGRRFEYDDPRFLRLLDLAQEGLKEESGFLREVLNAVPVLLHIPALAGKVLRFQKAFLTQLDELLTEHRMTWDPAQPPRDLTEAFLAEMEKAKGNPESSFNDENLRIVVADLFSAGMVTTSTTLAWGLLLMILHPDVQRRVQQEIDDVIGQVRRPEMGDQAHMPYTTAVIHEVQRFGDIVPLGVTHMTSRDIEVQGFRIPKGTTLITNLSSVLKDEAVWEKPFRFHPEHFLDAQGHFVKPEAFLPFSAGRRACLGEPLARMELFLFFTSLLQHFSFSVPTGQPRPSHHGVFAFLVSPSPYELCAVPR
Sequence of CYP3A4 (P08684 whole entry): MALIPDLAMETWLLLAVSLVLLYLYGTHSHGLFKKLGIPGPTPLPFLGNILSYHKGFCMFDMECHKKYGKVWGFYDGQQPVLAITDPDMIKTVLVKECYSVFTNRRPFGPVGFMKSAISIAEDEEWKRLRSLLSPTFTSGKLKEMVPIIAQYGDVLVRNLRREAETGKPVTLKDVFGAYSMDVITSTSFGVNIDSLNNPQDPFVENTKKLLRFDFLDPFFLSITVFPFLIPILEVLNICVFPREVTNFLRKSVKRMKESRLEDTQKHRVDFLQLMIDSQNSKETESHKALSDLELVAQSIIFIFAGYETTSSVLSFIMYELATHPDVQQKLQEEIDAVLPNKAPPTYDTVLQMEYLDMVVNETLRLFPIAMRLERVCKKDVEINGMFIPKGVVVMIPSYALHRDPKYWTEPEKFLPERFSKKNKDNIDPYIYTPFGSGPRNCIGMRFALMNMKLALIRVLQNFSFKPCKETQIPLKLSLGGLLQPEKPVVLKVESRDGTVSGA
Sequence of CYP2C9 (P11712 whole entry): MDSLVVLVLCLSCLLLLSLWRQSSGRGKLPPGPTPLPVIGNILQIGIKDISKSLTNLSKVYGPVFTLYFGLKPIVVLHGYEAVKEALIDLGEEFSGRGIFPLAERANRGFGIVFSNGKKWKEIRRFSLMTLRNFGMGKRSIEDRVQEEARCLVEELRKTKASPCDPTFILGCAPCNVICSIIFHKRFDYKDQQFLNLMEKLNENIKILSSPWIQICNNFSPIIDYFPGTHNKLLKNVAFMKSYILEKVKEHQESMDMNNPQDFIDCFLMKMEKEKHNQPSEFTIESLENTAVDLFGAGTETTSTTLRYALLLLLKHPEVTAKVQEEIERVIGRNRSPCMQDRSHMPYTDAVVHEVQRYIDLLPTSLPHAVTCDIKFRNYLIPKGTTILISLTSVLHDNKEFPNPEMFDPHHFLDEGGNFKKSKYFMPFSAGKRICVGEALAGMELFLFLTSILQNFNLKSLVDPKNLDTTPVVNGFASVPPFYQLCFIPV

Row | IC50 [1] | GI50 (OCI-AML-3 [2]) | IC50 (Activated CDC42 kinase 1) | activity at 10 µM (CYP3A4) | remaining at 0.5 h, 1 µM [6] | remaining at 0.5 h, 1 µM [7] | remaining at 0.5 h, 1 µM [8] | activity at 10 µM (CYP1A2) | activity at 10 µM (CYP2D6) | remaining at 0.5 h, 1 µM [10] | activity at 10 µM (CYP2C9) | SMILES | GI50 at 72 h [3] | GI50 (Mus musculus) | GI50 at 72 h [4] | growth inhibition (GI) (OCI-AML-3 [5]) | growth inhibition (GI) (OCI-AML-3 [9]) | growth inhibition (GI) (OCI-AML-3 [11]) | RatioGI50 [12]
1 | 72 nM | 143 nM | 40 nM | – | – | – | – | – | – | – | – | Cc1ccc(Nc2ncc3c(n2)N(C)C(=O)N(c2cc(NC(=O)c4cc(N5CCC(O)CC5)cc(C(F)(F)F)c4)ccc2C)C3)cn1 | 671 nM | 118 nM | 2180 nM | Active | – | – | –
2 | 47 nM | – | 37 nM | – | – | – | – | – | – | – | – | Cc1ccc(NC(=O)c2cccc(C(F)(F)F)c2)cc1N1Cc2cnc(Nc3ccccc3)nc2N(C)C1=O | 1790 nM | 380 nM | – | – | – | – | –
3 | 7 nM | 30 nM | 28 nM | > 100% | 21.4% | 19.2% | 29.8% | 89.7% | 68% | 21.2% | 23% | CCN1CCN(c2ccc(Nc3ncc4c(n3)N(C)C(=O)N(c3cc(NC(=O)c5cccc(C(F)(F)F)c5)ccc3C)C4)cn2)CC1 | 264 nM | 71 nM | 1410 nM | – | Active | – | –
4 | 16 nM | – | 25 nM | – | – | – | – | – | – | – | – | CC(=O)N1CCN(c2ccc(Nc3ncc4c(n3)N(C)C(=O)N(c3cc(NC(=O)c5ccc(CN6CCC(N(C)C)C6)c(C(F)(F)F)c5)ccc3C)C4)cn2)CC1 (stereo not given) | 187 nM | 41 nM | – | – | – | – | –
5 | 33 nM | 367 nM | 21 nM | – | – | – | – | – | – | – | – | Cc1ccc(NC(=O)c2cccc(C(F)(F)F)c2)cc1N1Cc2cnc(NCCO)nc2N(C)C1=O | 3290 nM | 290 nM | 8530 nM | – | – | Active | –
6 | 8 nM | 40 nM | 20 nM | > 100% | 21.3% | 19.7% | 46.7% | 92.1% | 79.8% | 20.9% | 34.3% | CCN1CCN(c2ccc(Nc3ncc4c(n3)N(C)C(=O)N(c3cc(NC(=O)c5cccc(C(F)(F)F)c5)ccc3C)C4)cc2)CC1 | 559 nM | 83 nM | 839 nM | – | Active | – | –
7 | 1080 nM | – | 21 nM | – | – | – | – | – | – | – | – | Cc1ccc(Nc2ncc3c(n2)N(C)C(=O)N(c2cc(NC(=O)c4ccccc4)ccc2C)C3)cn1 | 2700 nM | 1470 nM | – | – | – | – | –
8 | 39 nM | 394 nM | 20 nM | – | – | – | – | – | – | – | – | Cc1ccc(Nc2ncc3c(n2)N(C)C(=O)N(c2cc(NC(=O)c4ccc(C)c(C(F)(F)F)c4)ccc2C)C3)cn1 | 870 nM | 387 nM | 19400 nM | – | – | Active | –
9 | 10 nM | – | 28 nM | – | – | – | – | – | – | – | – | Cc1ccc(Nc2ncc3c(n2)N(C)C(=O)N(c2cc(NC(=O)c4ccc(N5CCN(C)CC5)c(C(F)(F)F)c4)ccc2C)C3)cn1 | 685 nM | 341 nM | – | – | – | – | –
10 | 24 nM | 267 nM | 10 nM | – | – | – | – | – | – | – | – | Cc1ccc(Nc2ncc3c(n2)N(C)C(=O)N(c2cc(NC(=O)c4ccc(-n5cccc5)c(C(F)(F)F)c4)ccc2C)C3)cn1 | 317 nM | 69 nM | > 25000 nM | Active | – | – | 100
